Published values pooled from the literature.
Each line is one published result; the experiments were not run side by side.
Target: Serine/threonine-protein kinase D3 (PRKD3, Homo sapiens, UniProt O94806)
Sequence (O94806 1-890, as in one of the studies): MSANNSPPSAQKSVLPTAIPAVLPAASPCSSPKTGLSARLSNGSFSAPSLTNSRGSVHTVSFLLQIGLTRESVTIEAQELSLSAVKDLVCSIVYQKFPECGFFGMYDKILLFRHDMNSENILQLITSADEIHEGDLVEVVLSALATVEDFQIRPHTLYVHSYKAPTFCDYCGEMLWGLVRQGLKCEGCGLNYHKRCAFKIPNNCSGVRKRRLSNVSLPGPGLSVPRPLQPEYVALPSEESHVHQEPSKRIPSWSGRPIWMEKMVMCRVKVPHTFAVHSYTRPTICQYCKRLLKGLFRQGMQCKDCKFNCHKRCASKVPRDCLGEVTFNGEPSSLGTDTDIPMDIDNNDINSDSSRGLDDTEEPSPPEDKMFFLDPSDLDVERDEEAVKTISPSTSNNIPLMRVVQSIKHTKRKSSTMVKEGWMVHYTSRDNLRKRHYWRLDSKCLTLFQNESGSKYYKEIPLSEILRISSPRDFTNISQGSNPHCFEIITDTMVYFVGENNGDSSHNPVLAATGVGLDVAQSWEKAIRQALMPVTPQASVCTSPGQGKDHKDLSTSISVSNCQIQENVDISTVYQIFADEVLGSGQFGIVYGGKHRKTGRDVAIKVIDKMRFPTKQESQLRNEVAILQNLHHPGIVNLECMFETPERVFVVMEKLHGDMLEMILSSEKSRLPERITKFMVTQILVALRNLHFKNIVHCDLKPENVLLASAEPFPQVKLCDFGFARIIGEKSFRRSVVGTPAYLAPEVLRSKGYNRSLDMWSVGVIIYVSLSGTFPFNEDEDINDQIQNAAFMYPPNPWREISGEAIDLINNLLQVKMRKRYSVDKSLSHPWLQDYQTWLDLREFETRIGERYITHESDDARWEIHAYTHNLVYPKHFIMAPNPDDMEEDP

The remaining binding of `COc1ncc2cc3ccccc3nc2c1C#N` is reported as 100% (cell-free assay, competition with immobilised ligand; 5 µM).
For `CN(C)C(=O)Cn1cc(-c2nc(C3(c4ccc(-c5cnc(N)nc5)cc4)CC3)no2)cn1`, the remaining binding was 92% (cell-free assay, competition with immobilised ligand; 1 µM).
For `c1cncc(-c2cccc(Nc3nccc(NC4CCCCC4)n3)c2)c1`, the remaining binding was 7.4% (binding, competition with immobilised ligand; 10 µM).
For `C[C@@H]1CN(c2cc(-c3n[nH]c4ccc(OC5(C)CC5)cc34)ncn2)C[C@H](C)O1`, the remaining binding was 82% (cell-free assay, competition with immobilised ligand; 0.1 µM).
`FC(F)(F)Oc1cccc(-c2cnc3ccc(-c4ccncc4)nn23)c1` gave a remaining binding of 100% (cell-free assay, competition with immobilised ligand; 5 µM).
With `CNC(=O)c1ccc(Nc2ncc(C(F)(F)F)c(NCc3nccnc3N(C)S(C)(=O)=O)n2)cc1` the remaining binding was 100% (cell-free assay, competition with immobilised ligand; 0.1 µM).
For `O=C(NCC1CCOCC1)c1n[nH]cc1NC(=O)c1c(F)cccc1F`, the remaining binding was 97% (binding, competition with immobilised ligand; 1 µM).
For `Cc1cnn2ncc(-c3ccnc(N(C)C)n3)c2c1`, the remaining binding was 98% (binding; 1 µM).
For `Cc1cnc(Nc2ccc(C(=O)N3CCC(N4CCCC4)CC3)cc2)nc1-c1cc2ccccc2s1`, the remaining binding was 37% (binding, competition with immobilised ligand; 1 µM).
With `c1cnn2ncc(-c3ccnc(N4CCC45COC5)n3)c2c1` the remaining binding was 71% (binding; 1 µM).
`Nc1ncc2c(n1)-c1c([nH]c3ccc(C#CC4CC4)cc13)CCCC2` gave a remaining binding of 61% (binding, competition with immobilised ligand; 1 µM).
With `O=C(NCCCN1CCOCC1)c1ccc(Nc2ncc(Cl)c(-c3ccc(Cl)s3)n2)cc1` the remaining binding was 20% (binding, competition with immobilised ligand; 1 µM).
`C[C@@H]1CCN(c2nccc(-c3cnn4ncccc34)n2)C1` gave a remaining binding of 100% (binding; 1 µM).
`O=C(c1ccc(Nc2ncc(Cl)c(-c3ccc(Cl)s3)n2)cc1)N1CCC(N2CCCC2)CC1` has a remaining binding of 3.6% (binding, competition with immobilised ligand; 1 µM).
`Cc1cc(NC(=O)c2cccc(S(F)(F)(F)(F)F)c2)cc(-n2ccn3nc(-c4cccnc4)cc23)c1` has a remaining binding of 100% (cell-free assay, competition with immobilised ligand; 1 µM).
The remaining binding of `CN(CCCC(F)(F)F)c1nccc(-c2cnn3ncccc23)n1` is reported as 100% (binding; 1 µM).
`COc1cnc(Nc2cccc(S(N)(=O)=O)c2)nc1N1CCN(c2ccccc2)CC1` gave a remaining binding of 96% (binding, competition with immobilised ligand; 1 µM).
`CC1CCCN1c1nccc(-c2cnn3ncccc23)n1` (stereo not drawn) has a remaining binding of 97% (binding; 1 µM).
For `CNCc1ccccc1-c1csc([C@@H](C)Nc2nc(C)nc3cc(OC)c(OC)cc23)c1`, the remaining binding was 92% (cell-free assay, competition with immobilised ligand; 1 µM).
With `N[C@@H]1CCN(c2nccc(-c3cnn4ncccc34)n2)C1` the remaining binding was 100% (binding; 1 µM).
`COc1ccc2cc(OCC3(C(=O)O)CN(C(=O)c4ccc(F)cc4)C3)ccc2c1` has a remaining binding of 91% (cell-free assay, competition with immobilised ligand; 1 µM).
